Test system: U2OS
Test: Multiplex assay against U2OS
Assay type: toxicity, cell-based
Conditions: human
In short: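 Compound was added to live cells that had been stained at seeding with Hoechst33342, BioTracker Green Microtubule Cytoskeleton Dye, MitoTracker Red and Annexin V Alexa Fluor 680, and imaging followed on a CQ1 microscope at 37°C and 5% CO2. CellPathfinder machine-learning gating divided cells into Hoechst high-intensity objects or normal cells, normal cells into healthy, pyknosed or fragmented nuclei, and pyknosed cells into mitotic or apoptotic. Tubulin, mitochondrial-mass and membrane-permeability phenotypes are per cents of healthy-nucleus cells.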

[1] = 12 h, 1 µM, compound concentration 1 uM, replicate 1
[2] = 12 h, 1 µM, compound concentration 1 uM, replicate 2
[3] = 12 h, 10 µM, compound concentration 10 uM, replicate 1
[4] = 12 h, 10 µM, compound concentration 10 uM, replicate 2
[5] = 24 h, 1 µM, compound concentration 1 uM, replicate 1
[6] = 24 h, 1 µM, compound concentration 1 uM, replicate 2
[7] = 24 h, 10 µM, compound concentration 10 uM, replicate 1
[8] = 24 h, 10 µM, compound concentration 10 uM, replicate 2
[9] = 48 h, 1 µM, compound concentration 1 uM, replicate 1
[10] = 48 h, 1 µM, compound concentration 1 uM, replicate 2
[11] = 48 h, 10 µM, compound concentration 10 uM, replicate 1
[12] = 48 h, 10 µM, compound concentration 10 uM, replicate 2

CC(/C=C1\SC(=S)N(CCCC(=O)Nc2ccc(C(=O)O)c(O)c2)C1=O)=C\c1ccccc1
Population Apoptotic (%) [1]: 94% | Population Fragmented Nuclei (%) [1]: 26% | Population Healthy Nuclei (%) [1]: 64% | Population Hoechst High Intensity Objects (%) [1]: 3% | Population Membrane Permeable-Phenotype (%) [1]: 4% | Population Mitochondria Different-Phenotype (%) [1]: 1% | Population Mitotic Cells (%) [1]: 5% | Population Normal (%) [1]: 96% | Population Pyknosed Nuclei (%) [1]: 8% | Population Tubulin-Different-Phenotype (%) [1]: 3% | Total Cell Count [1]: 205 | Population Apoptotic (%) [2]: 100% | Population Fragmented Nuclei (%) [2]: 12% | Population Healthy Nuclei (%) [2]: 80% | Population Hoechst High Intensity Objects (%) [2]: 4% | Population Membrane Permeable-Phenotype (%) [2]: 3% | Population Mitochondria Different-Phenotype (%) [2]: 2% | Population Mitotic Cells (%) [2]: 0% | Population Normal (%) [2]: 95% | Population Pyknosed Nuclei (%) [2]: 7% | Population Tubulin-Different-Phenotype (%) [2]: 0% | Total Cell Count [2]: 133 | Population Apoptotic (%) [3]: 91% | Population Fragmented Nuclei (%) [3]: 28% | Population Healthy Nuclei (%) [3]: 61% | Population Hoechst High Intensity Objects (%) [3]: 3% | Population Membrane Permeable-Phenotype (%) [3]: 12% | Population Mitochondria Different-Phenotype (%) [3]: 2% | Population Mitotic Cells (%) [3]: 8% | Population Normal (%) [3]: 96% | Population Pyknosed Nuclei (%) [3]: 9% | Population Tubulin-Different-Phenotype (%) [3]: 4% | Total Cell Count [3]: 241 | Population Apoptotic (%) [4]: 72% | Population Fragmented Nuclei (%) [4]: 16% | Population Healthy Nuclei (%) [4]: 72% | Population Hoechst High Intensity Objects (%) [4]: 0% | Population Membrane Permeable-Phenotype (%) [4]: 4% | Population Mitochondria Different-Phenotype (%) [4]: 1% | Population Mitotic Cells (%) [4]: 27% | Population Normal (%) [4]: 100% | Population Pyknosed Nuclei (%) [4]: 10% | Population Tubulin-Different-Phenotype (%) [4]: 5% | Total Cell Count [4]: 101 | Population Apoptotic (%) [5]: 83% | Population Fragmented Nuclei (%) [5]: 25% | Population Healthy Nuclei (%) [5]: 64% | Population Hoechst High Intensity Objects (%) [5]: 3% | Population Membrane Permeable-Phenotype (%) [5]: 4% | Population Mitochondria Different-Phenotype (%) [5]: 1% | Population Mitotic Cells (%) [5]: 16% | Population Normal (%) [5]: 96% | Population Pyknosed Nuclei (%) [5]: 10% | Population Tubulin-Different-Phenotype (%) [5]: 1% | Total Cell Count [5]: 247 | Population Apoptotic (%) [6]: 94% | Population Fragmented Nuclei (%) [6]: 9% | Population Healthy Nuclei (%) [6]: 79% | Population Hoechst High Intensity Objects (%) [6]: 1% | Population Membrane Permeable-Phenotype (%) [6]: 10% | Population Mitotic Cells (%) [6]: 5% | Population Normal (%) [6]: 98% | Total Cell Count [6]: 177 | Population Apoptotic (%) [7]: 88% | Population Fragmented Nuclei (%) [7]: 26% | Population Healthy Nuclei (%) [7]: 64% | Population Hoechst High Intensity Objects (%) [7]: 2% | Population Membrane Permeable-Phenotype (%) [7]: 7% | Population Mitochondria Different-Phenotype (%) [7]: 3% | Population Mitotic Cells (%) [7]: 11% | Population Normal (%) [7]: 97% | Population Pyknosed Nuclei (%) [7]: 8% | Population Tubulin-Different-Phenotype (%) [7]: 3% | Total Cell Count [7]: 298 | Population Apoptotic (%) [8]: 53% | Population Fragmented Nuclei (%) [8]: 16% | Population Healthy Nuclei (%) [8]: 72% | Population Hoechst High Intensity Objects (%) [8]: 0% | Population Mitochondria Different-Phenotype (%) [8]: 6% | Population Mitotic Cells (%) [8]: 46% | Population Normal (%) [8]: 100% | Population Pyknosed Nuclei (%) [8]: 11% | Population Tubulin-Different-Phenotype (%) [8]: 6% | Total Cell Count [8]: 111 | Population Apoptotic (%) [9]: 93% | Population Fragmented Nuclei (%) [9]: 16% | Population Healthy Nuclei (%) [9]: 74% | Population Hoechst High Intensity Objects (%) [9]: 2% | Population Membrane Permeable-Phenotype (%) [9]: 5% | Population Mitochondria Different-Phenotype (%) [9]: 1% | Population Mitotic Cells (%) [9]: 6% | Population Normal (%) [9]: 97% | Population Pyknosed Nuclei (%) [9]: 8% | Population Tubulin-Different-Phenotype (%) [9]: 1% | Total Cell Count [9]: 368 | Population Apoptotic (%) [10]: 78% | Population Fragmented Nuclei (%) [10]: 11% | Population Healthy Nuclei (%) [10]: 79% | Population Hoechst High Intensity Objects (%) [10]: 3% | Population Membrane Permeable-Phenotype (%) [10]: 4% | Population Mitochondria Different-Phenotype (%) [10]: 3% | Population Mitotic Cells (%) [10]: 21% | Population Normal (%) [10]: 96% | Population Pyknosed Nuclei (%) [10]: 9% | Population Tubulin-Different-Phenotype (%) [10]: 2% | Total Cell Count [10]: 253 | Population Apoptotic (%) [11]: 97% | Population Fragmented Nuclei (%) [11]: 19% | Population Healthy Nuclei (%) [11]: 68% | Population Hoechst High Intensity Objects (%) [11]: 2% | Population Membrane Permeable-Phenotype (%) [11]: 6% | Population Mitochondria Different-Phenotype (%) [11]: 2% | Population Mitotic Cells (%) [11]: 2% | Population Normal (%) [11]: 97% | Population Pyknosed Nuclei (%) [11]: 12% | Population Tubulin-Different-Phenotype (%) [11]: 4% | Total Cell Count [11]: 396 | Population Apoptotic (%) [12]: 82% | Population Fragmented Nuclei (%) [12]: 16% | Population Healthy Nuclei (%) [12]: 73% | Population Hoechst High Intensity Objects (%) [12]: 1% | Population Membrane Permeable-Phenotype (%) [12]: 4% | Population Mitochondria Different-Phenotype (%) [12]: 1% | Population Mitotic Cells (%) [12]: 17% | Population Normal (%) [12]: 98% | Population Pyknosed Nuclei (%) [12]: 10% | Population Tubulin-Different-Phenotype (%) [12]: 0% | Total Cell Count [12]: 170

From ChEMBL document CHEMBL5058577, “EUbOPEN Chemogenomics Library 2 (Multiplex)” (2022)
